Shown are actives, neighbours in structure and some others; about 3% of the full set was active somewhere.
S1P1 ag pot: S1P1 agonists and agonism potentiators, primary screen, cell-based, primary and confirmation screens, CRE-bla reporter. S1P1 CRE-bla cells, forskolin, beta-lactamase FRET, potentiator mode; S1P1 agonist co-added at EC20, 2 nM; 100% = saturating reference agonist, 0% = basal. activation, % at 9.5 µM. 0.57% of 56,000 active. AID 449, 2006;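 active = activation above a cutoff set at the mean activation of all tested compounds plus 3 SD, cut at about 54% in these data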;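 also: forskolin at 4 µM as EC80 and the EC20 agonist is SEW2871; 100% = SEW2871 at its EC100 plus forskolin at EC80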
Target sequence (P21453 whole entry, looked up): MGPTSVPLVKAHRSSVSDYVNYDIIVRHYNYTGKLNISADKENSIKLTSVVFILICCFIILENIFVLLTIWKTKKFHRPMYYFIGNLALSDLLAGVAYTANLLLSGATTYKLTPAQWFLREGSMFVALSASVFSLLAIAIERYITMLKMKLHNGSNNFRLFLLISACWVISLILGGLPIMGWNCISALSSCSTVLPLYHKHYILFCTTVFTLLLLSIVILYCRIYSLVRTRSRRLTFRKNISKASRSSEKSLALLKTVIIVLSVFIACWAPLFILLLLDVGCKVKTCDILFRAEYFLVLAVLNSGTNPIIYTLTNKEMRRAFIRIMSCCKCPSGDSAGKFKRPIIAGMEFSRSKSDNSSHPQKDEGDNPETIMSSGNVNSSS
5-HT1A blocker: human 5-HT1a receptor antagonists, primary screen, cell-based, CHO, Ga15 NFAT-bla reporter. CHO 5-HT1a Ga15 NFAT-bla reporter, antagonist mode. 5-hydroxytryptamine receptor 1A (Homo sapiens), P08908. 0.68% of 62,000 active. inhibition, % at 10 µM;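 active = inhibition above the mean of all tested compounds plus 3 SD, cut at about 43% in these data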;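 also: receptor stimulated by 5-CT agonist at 100 nM near EC80; beta-lactamase reporter measured by ratiometric fluorescence of a cleavable substrate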
5HT1a ag: human 5-HT1a receptor agonists, primary screen, cell-based, CHO, Ga15 NFAT-bla reporter | 5-hydroxytryptamine receptor 1A (Homo sapiens), P08908 | CHO 5-HT1a Ga15 NFAT-bla reporter, FRET ratio; 0% basal, 100% maximal reference agonist | activation, % at 10 µM | 0.56% of 65,000 active | AID 567, 2006;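 active = activation above the screen-wide mean activation plus 3 SD, cut at about 19% in these data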;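 also: 0% = DMSO wells and 100% = 5-CT at EC100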
S1P3 ag: human S1P3 receptor agonists, primary screen, cell-based, primary and confirmation, NFAT-BLA reporter; Sphingosine 1-phosphate receptor 3 (Homo sapiens), Q99500; S1P3 NFAT-BLA reporter cells, agonism, FRET ratio; relative to 1 µM S1P, basal subtracted; activation, % at 4.5 µM; 0.1% of 60,000 active; AID 373, 2006;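 active = activation above the screen-wide mean plus 3 SD, cut at about 4.5% in these data, passing the limit was not always enough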
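Measure – % activation relative to 1 µM S1P (100%), per plate · System – stable CHO line with human S1P3, Gα16, NFAT-BLA reporter · Timing – cells plated overnight, compound 4 h 37 °C, substrate 2 h RT · Technique – fluorescent BLA substrate, ex 405 nm, em 460/535 nm ratio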
HTR1E antagonist: 5-HT1E receptor antagonists, primary screen, cell-based, HTS; inhibition, % at 6 µM; 0.99% of 65,000 active; 5-hydroxytryptamine receptor 1E (Homo sapiens), P28566; CHO 5-HT1E Ga15 NFAT-bla reporter, FRET, antagonist;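 active = inhibition above a set limit, the mean inhibition across every tested compound plus 3 SD, cut at about 29% in these data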;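 also: signal is the 460 over 535 nm emission ratio of beta-lactamase substrate; 0% = agonist plus DMSO wells and 100% = wells without agonist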
HTR1E agonist: 5-HT1E receptor agonists, primary screen, cell-based, HTS. 5-hydroxytryptamine receptor 1E (Homo sapiens), P28566. CHO 5-HT1E Ga15 NFAT-bla reporter, FRET; 0% DMSO wells, 100% control agonist wells. activation, % at 6 µM. 0.69% of 65,000 active;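 active = activation above a set limit, the screen-wide mean activation plus 3 SD, cut at about 8.5% in these data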;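 also: 100% = positive control agonist at 1 µM giving full maximal response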
Numbers without * were called inactive; . = no result shown.

SMILES	S1P1 ag pot	5-HT1A blocker	5HT1a ag	S1P3 ag	HTR1E antagonist	HTR1E agonist
C=CCc1ccccc1OCCCCN1CCCC1	-4	20	2	-2	7	10*
C=C(C)COc1ccc(-c2[nH]ncc2-c2ccc(OC)c(OC)c2)c(O)c1	-14	40	0	-1	37*	1
O=C(CN1CCN(c2nc(-c3ccccc3)cs2)CC1)Nc1ccc2c(c1)OCO2	29	2	1	1	2	0
Cc1cccc(-n2ncc3c(NCc4ccco4)ncnc32)c1	-6	.	1	-3	33*	0
COC(=O)c1sccc1NC(=O)c1ccc(Br)o1	-30	1	-1	-1	20	0
Nc1nonc1-c1nc2ccccc2n1CC(=O)N1CCCCC1	15	7	0	0	5	0
Cc1nn(C)c(C)c1Sc1ccc(Br)cc1	19	20	-3	-2	4	-1
CCCCOc1ccc(C(=O)NCc2ccccn2)cc1	10	0	-4	0	9	0
CCN(CC)C(=O)CN(C#N)c1nc(NC(C)C)nc(NC(C)C)n1	8	.	-1	-1	-11	0
CN(C1CCS(=O)(=O)C1)S(=O)C12CC3CC(CC(C3)C1)C2 (centres undefined)	-10	2	4	0	-2	0
CCCC(=O)Nc1cccc(NC(=O)c2ccc3c(c2)OCO3)c1	-11	5	-1	-1	3	14*
O=c1c2cc(Cl)ccc2nc2ccc(N3CCCC3)nn12	-8	5	-3	-1	8	0
CC1(C)OC(=O)C(=CNC(Cc2c[nH]c3ccccc23)C(=O)O)C(=O)O1 (centres undefined)	-13	10	-5	-1	-3	0
CCN(CC)C(=O)C1CCN(S(=O)(=O)c2ccc(C3CNC(=O)C3)cc2)CC1 (centres undefined)	-15	3	-2	0	5	0
COc1ccccc1N=c1oc2cc(O)ccc2cc1C(N)=O	-52	-92	45*	2	-25	19*
CCC(C)C1C(C#N)=C(N)Oc2n[nH]c(C)c21 (centres undefined)	29	14	-1	0	39*	0
O=C(c1ccc(Cl)cc1)c1ccc(OCC(O)CN2CCOCC2)cc1 (centres undefined)	-10	1	0	-1	6	9.1*
COc1ccccc1Oc1cc(C#N)c(C#N)cc1-n1nnc2ccccc21	15	49*	0	20*	7	-1
CN(C)CCCN1c2ccccc2CCc2ccc(Cl)cc21	-16	.	-1	8	5	10*
CCOC(=O)c1c(NC(=O)CSc2nnc(-c3ccccc3C)n2C)sc(C(C)=O)c1C	16	4	2	-1	25	-1
O=C(CCN1CCN(c2ccccn2)CC1)Nc1ccc(F)cc1	-36	18	29*	0	-8	0
CC1=C(C#N)c2nc(N)c(C#N)c(C)c2/C1=C\c1ccccc1	-21	-6	0	-2	-8	0
Cc1cc(C(=O)COc2ncnc3sccc23)c(C)n1C1CC1	17	-6	19*	0	-7	0
COC(=O)c1ccccc1NC(=O)Cn1c(-c2nonc2N)nc2ccccc21	20	74*	-2	-2	81*	-1
CCc1ccc2oc(-c3cc(N)cc(C)c3O)nc2c1	65*	32	-2	-1	-2	-1
SMILES	S1P1 ag pot	5-HT1A blocker	5HT1a ag	S1P3 ag	HTR1E antagonist	HTR1E agonist
CC1=C(C(=O)OC2CCCC2)C(c2ccc(C)o2)C2=C(CC(c3cccs3)CC2=O)N1 (centres undefined)	14	45*	0	-2	39*	0
CCCCN(C)CCNC(=O)Cn1ncc2c(=O)oc3ccc(C)cc3c21	1	1	-1	0	-10	10*
COC(=O)C(C)Sc1nc2c(c(=O)n1-c1ccccc1)SCC2 (centres undefined)	.	-10	36*	.	5	-1
CCN(CC)CCOC(=O)c1cccc(Cl)c1	-5	17	-4	-2	6	2
CCCc1ccc(Oc2cn[nH]c2-c2ccc(O)cc2O)cc1	74*	25	-3	-1	12	-1
CCOC(=O)C1CCCN(c2c(Nc3cccc(C)c3)c(=O)c2=O)C1 (centres undefined)	14	5	0	0	-3	0
COc1cccc(C(=O)Nc2ccc3nc(N4CCN(c5ncccn5)CC4)cc(C)c3c2)c1OC	.	24	4	.	30*	1
Cc1nc2ncnn2c(N2CCCC(C(=O)Nc3ccc4c(c3)CCC4)C2)c1C (centres undefined)	.	-8	2	.	-8	1
O=c1/c(=C\c2cccnc2)sc2nc3ccccc3n12	-20	-18	-3	1	4	0
CCOC(=O)N1CCC(N2Cc3cccc(C(=O)O)c3C2=O)CC1	-16	-2	83*	-1	-6	0
COC(=O)Cn1ncn2c(cc3oc(C)cc32)c1=O	-1	-1	-5	-1	-5	-1
Cc1cccc(-n2ncc3c(N(C)C4CCCCC4)ncnc32)c1	53*	15	-1	-1	11	1
Nc1nc2ccc(OC(F)(F)F)cc2s1	-50	.	24*	-3	15	0
COc1ccc(CCNc2c(C)c(C)nc3ncnn23)cc1	134*	11	-2	2	12	0
COc1ccccc1-c1nnc(SCC(=O)O)n1C	8	-5	-3	0	-6	0
CC1CC(C)CN(Cc2nc3c(c(=O)n(C)c(=O)n3C)n2Cc2ccccc2Cl)C1 (centres undefined)	3	7	-2	0	-1	-1
CC(C)NCC(O)COc1cccc2[nH]ccc12 (centres undefined)	6	.	1	-2	-7	8.7*
